This note sets out measurements from ChEMBL document CHEMBL3227958, “A preliminary structure-activity study of the mixed-function oxidase inhibitor 7,8-benzoflavone” (J Med Chem, 1979).

Bounds are passed on as bounds.

A short description of data set [1]: Inhibition of benzo(alpha)pyrene monooxygenase in 3-methylcholanthrene-treated Sprague-Dawley rat liver microsomes using [3H]benzo(alpha)pyrene as substrate after 15 mins by liquid scintillation spectrometry. The following applies: read-out: I50. An outline of the steps:
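Liver microsomes from male Sprague-Dawley rats (60-80 g) given 3-methylcholanthrene 20 mg/kg ip in corn oil on 2 days, then starved 24 h. Run with 0.200 mg/mL protein, NADPH-generating system and 60 μM [3H]benzo[a]pyrene for 15 min at 37 °C. Hydroxylated products were taken into alkali and counted. I50 came from log concentration vs % activity, with at least four concentrations and triplicates.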

Data set [2] in a line: Inhibition of benzo(alpha)pyrene monooxygenase in phenobarbital-treated Sprague-Dawley rat liver microsomes using [3H]benzo(alpha)pyrene as substrate after 15 mins by liquid scintillation spectrometry. Particulars: read-out: I50. An outline of the steps: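 Microsomes came from male Sprague-Dawley rats (60-80 g) given phenobarbital 80 mg/kg ip in saline on 3 days, then starved 24 h. The assay used 0.400 mg/mL protein, NADP/glucose 6-phosphate/G6PDH and 60 μM [3H]benzo[a]pyrene for 15 min at 37 °C. Hexane/alkali extraction was followed by scintillation counting, minus an ethanolic-NaOH-treated microsome blank. I50 used ≥4 inhibitor concentrations, log-dose plot, three replicates.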
(Liver microsomes are vesicles of endoplasmic reticulum, rich in cytochrome P450 enzymes.)

The test system of data set [3] is benzo(alpha)pyrene monooxygenase. Put plainly: Inhibition of benzo(alpha)pyrene monooxygenase in phenobarbital-treated Sprague-Dawley rat liver microsomes using [3H]benzo(alpha)pyrene as substrate at 100 uM after 15 mins by liquid scintillation spectrometry. Particulars: liver microsomes from phenobarbital-treated rats, probe [3H]benzo(alpha)pyrene. The procedure, abridged: (§1)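 Single-concentration change in benzo[a]pyrene oxidation versus solvent controls, using phenobarbital-induced male Sprague-Dawley rat liver microsomes at 0.400 mg/mL protein. Conditions: 60 μM [3H]benzo[a]pyrene, NADPH-generating system, 15 min at 37 °C. Termination used ethanolic NaOH, then hexane extraction and scintillation counting of the lower phase, corrected with an ethanolic-NaOH-treated microsome blank. Three replicates.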

Data set [4] is described as follows: Stimulation of benzo(alpha)pyrene monooxygenase in phenobarbital-treated Sprague-Dawley rat liver microsomes using [3H]benzo(alpha)pyrene as substrate at 99 uM after 15 mins by liquid scintillation spectrometry. Particulars: 0.25 h. The data set is classed as ADME. An outline of the steps: as §1
Data set [5] has as its system benzo(alpha)pyrene monooxygenase. Put plainly: Inhibition of benzo(alpha)pyrene monooxygenase in 3-methylcholanthrene-treated Sprague-Dawley rat liver microsomes using [3H]benzo(alpha)pyrene as substrate at 99 uM after 15 mins by liquid scintillation spectrometry. The following applies: liver microsomes from 3-methylcholanthrene-treated rats, probe [3H]benzo(alpha)pyrene. The procedure, abridged:
(§2)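 Percent inhibition or stimulation was measured at the single stated inhibitor concentration, relative to solvent-only controls. Hepatic microsomes were from 3-methylcholanthrene-pretreated male Sprague-Dawley rats, used at 0.200 mg/mL protein with an NADPH-generating system. Substrate was 60 μM [3H]benzo[a]pyrene, incubated 15 min at 37 °C. The reaction was stopped with NaOH in 80% ethanol, hexane-extracted, and the aqueous phase counted. Triplicate samples.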

The test system is the same in data set [6]. Nature of the data set: Inhibition of benzo(alpha)pyrene monooxygenase in 3-methylcholanthrene-treated Sprague-Dawley rat liver microsomes using [3H]benzo(alpha)pyrene as substrate at 100 uM after 15 mins by liquid scintillation spectrometry. Particulars: liver microsomes from 3-methylcholanthrene-treated rats, probe [3H]benzo(alpha)pyrene. The procedure, abridged:
as §2

Data set [7] is described as follows: Stimulation of benzo(alpha)pyrene monooxygenase in phenobarbital-treated Sprague-Dawley rat liver microsomes using [3H]benzo(alpha)pyrene as substrate at 100 uM after 15 mins by liquid scintillation spectrometry. The data set is classed as ADME. Particulars: 0.25 h. An outline of the steps:
as §1

In data set [8] the test system is benzo(alpha)pyrene monooxygenase. Put plainly: Inhibition of benzo(alpha)pyrene monooxygenase in phenobarbital-treated Sprague-Dawley rat liver microsomes using [3H]benzo(alpha)pyrene as substrate at 104 uM after 15 mins by liquid scintillation spectrometry. The following applies: liver microsomes from phenobarbital-treated rats, probe [3H]benzo(alpha)pyrene. The procedure, abridged: as §1

Data set [9] in a line: Stimulation of benzo(alpha)pyrene monooxygenase in phenobarbital-treated Sprague-Dawley rat liver microsomes using [3H]benzo(alpha)pyrene as substrate at 98 uM after 15 mins by liquid scintillation spectrometry. In kind it is ADME. The following applies: 0.25 h. The procedure, abridged: as §1
Data set [10] relates to benzo(alpha)pyrene monooxygenase. Nature of the data set: Inhibition of benzo(alpha)pyrene monooxygenase in phenobarbital-treated Sprague-Dawley rat liver microsomes using [3H]benzo(alpha)pyrene as substrate at 99 uM after 15 mins by liquid scintillation spectrometry. The following applies: liver microsomes from phenobarbital-treated rats, probe [3H]benzo(alpha)pyrene. An outline of the steps: as §1

A short description of data set [11]: Stimulation of benzo(alpha)pyrene monooxygenase in phenobarbital-treated Sprague-Dawley rat liver microsomes using [3H]benzo(alpha)pyrene as substrate at 200 uM after 15 mins by liquid scintillation spectrometry. In kind it is ADME. Particulars: 0.25 h. An outline of the steps: as §1
Data set [12] in a line: Stimulation of benzo(alpha)pyrene monooxygenase in 3-methylcholanthrene-treated Sprague-Dawley rat liver microsomes using [3H]benzo(alpha)pyrene as substrate at 200 uM after 15 mins by liquid scintillation spectrometry. In kind it is ADME. The following applies: 0.25 h. An outline of the steps: as §2

For the compound `COc1ccccc1-c1cc(=O)c2ccc3ccccc3c2o1`, the figures for the IC50 in data set [1] and in [2] were 13 µM and > 100 µM, respectively. For the same compound, the inhibition (usually the relative decrease from the control value, in per cent) at 0.25 h, 100 µM in [3] stood at 34%.

`O=c1cc(-c2ccccc2)oc2c1cc(Br)c1ccccc12`: the IC50 in data set [1] and in data set [2] was > 97 µM in each case.

As to `Nc1cc2c(=O)cc(-c3ccccc3)oc2c2ccccc12`, the IC50 in data set [1] was 31 µM; in data set [2], 82 µM.

Regarding `O=c1cc(-c2ccc([N+](=O)[O-])cc2)oc2c1ccc1ccccc12`, in [4], the Activity came to 33%. Moreover, the IC50 in [1] and in data set [2] was > 99 µM throughout. In data set [5], this compound returned an inhibition at 0.25 h, 99 µM of 0%.

`O=c1cc(-c2ccc3ccccc3c2)oc2c1ccc1ccccc12`: the IC50 was 11 µM in data set [1] and > 100 µM in [2]. In data set [3], this compound registered an inhibition at 0.25 h, 100 µM of 0%.

Consider `O=c1cc(-c2cccc([N+](=O)[O-])c2)oc2c1ccc1ccccc12`, for which the IC50 in [1] and in data set [2] was > 100 µM in each case. The compound also gave an inhibition at 0.25 h, 100 µM in data set [6] of 36%. Besides, the Activity in data set [7] is 42%.

`c1ccc(-c2cc3ccc4ccccc4c3o2)cc1` showed an inhibition at 0.25 h, 104 µM in data set [8] of 34%. Also, the IC50 in data set [1] and in data set [2] was > 104 µM in each case.

For the compound `O=c1cc(-c2ccccc2)oc2c1ccc1ccccc12` [ALPHA-NAPHTHOFLAVONE], the figures for the IC50 in [1] and in data set [2] were 10 µM and > 100 µM, respectively. The compound further came in with an Activity in data set [7] of 21%.

Consider `COc1cccc(-c2cc(=O)c3ccc4ccccc4c3o2)c1`, for which the IC50 is 11 µM in data set [1] and > 98 µM in data set [2]. This compound returned an Activity in data set [9] of 9%.

In the case of `O=c1cc(-c2ccc(Cl)cc2)oc2c1ccc1ccccc12`, the IC50 is 13 µM in [1] and > 99 µM in [2]. Moreover, in data set [10], the inhibition at 0.25 h, 99 µM came out at 0%.

With `COc1ccc(-c2cc(=O)c3ccc4ccccc4c3o2)cc1`, the IC50 in [1] and in data set [2] was > 100 µM throughout. Also, the inhibition at 0.25 h, 100 µM is 46% in data set [6] and 0% in [3].

For the compound `O=c1cc(-c2ccccc2)oc2c1cc([N+](=O)[O-])c1ccccc12`, the results for the Activity in [11] and in data set [12] were 43% and 34%, respectively. Also, the IC50 in data set [1] and in data set [2] was > 200 µM each time.

`O=c1c(-c2ccccc2)coc2c1ccc1ccccc12`: the IC50 in data set [1] and in [2] was > 100 µM each time. This compound also displayed an inhibition at 0.25 h, 100 µM in data set [6] of 18%. In addition, the Activity in [7] was determined as 6%.
